Measured values reported in ChEMBL document CHEMBL3286365, “Neoflavonoids as potential osteogenic agents from Dalbergia sissoo heartwood” (Bioorg Med Chem Lett, 2014).
Active and inactive are the calls of the source. The calls are words filed in the database; no cut-off is given here.

Key:
Format in all cases: functional, cell-based
Calvarial osteoblast [1] = assay: Osteogenic activity in rat calvarial osteoblast cells assessed as induction of cell differentiation by measuring alkaline phosphatase activity using pNPP as substrate by calorimetric analysis; conditions: for EC50: Rattus norvegicus, Calvarial osteoblast
Procedure, shortened: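 Primary rat calvarial osteoblasts, trypsinized at about 80% confluence, seeded at 2×10³ cells/well. Treated with compound (100µM, 1µM, 10nM, 100pM, 1pM) or vehicle for 48 h in α-MEM with 10% FBS, 10mM β-glycerophosphate, 50µg/ml ascorbic acid and 1% penicillin/streptomycin. Total ALP measured with p-nitrophenylphosphate substrate, absorbance at 405 nm. Mean±S.D. of three independent experiments.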

Calvarial osteoblast [2] = assay: Increase in BMP-2 gene expression in rat calvarial osteoblast cells by qPCR analysis
Calvarial osteoblast [3] = assay: Increase in RunX2 gene expression in rat calvarial osteoblast cells by qPCR analysis
Calvarial osteoblast [4] = assay: Increase in collagen 1 gene expression in rat calvarial osteoblast cells by qPCR analysis
Calvarial osteoblast [5] = assay: Increase in osteocalcin gene expression in rat calvarial osteoblast cells by qPCR analysis
Calvarial osteoblast [6] = assay: Osteogenic activity in rat calvarial osteoblast cells assessed as induction of mineralization by Alizarin red-S staining
Procedure, shortened: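 Calvarial osteoblasts trypsinized at 80% confluence and plated at 2.5×10⁴ cells/well. Treated with compound in differentiation medium (ascorbic acid 50µg/ml, β-glycerophosphate 10mM), with medium changed every alternate day for up to 21 days. Fixed in 4% paraformaldehyde for 15 min, stained 30 min with 40mM Alizarin Red-S (pH 4.5). Dye extracted with 10% acetic acid, heated at 85°C, neutralized with ammonium hydroxide, OD read at 405 nm.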

SMILES | EC50 (Calvarial osteoblast [1]) | concentration of maximal effect (Calvarial osteoblast [1]) | Activity (Calvarial osteoblast [2]) | Activity (Calvarial osteoblast [3]) | Activity (Calvarial osteoblast [4]) | Activity (Calvarial osteoblast [5]) | Activity (Calvarial osteoblast [6])
COC1=CC(=O)c2cc(-c3ccccc3)c3cc(O)c(OC)cc3c2C1=O [LATINONE] | – | 1 µM | Active | Active | Active | Active | –
COc1cc2oc(=O)cc(-c3ccccc3)c2cc1OC | – | 1 µM | Active | Active | Active | Active | Active
COc1cc2c(cc1O)C(c1ccccc1)=CCO2 | 1700 nM | 0.01 µM | Active | Active | Active | Active | –
C=CC(c1ccccc1)c1cc(O)c(OC)cc1OC (stereo unspecified) [DALBERGIPHENOL] | – | 0.01 µM | Active | Active | Active | Active | Active

Continued, in another order:

EC50 (Calvarial osteoblast [1]) | SMILES | concentration of maximal effect (Calvarial osteoblast [1]) | Activity (Calvarial osteoblast [2]) | Activity (Calvarial osteoblast [3]) | Activity (Calvarial osteoblast [4]) | Activity (Calvarial osteoblast [5]) | Activity (Calvarial osteoblast [6])
1.01 nM | COc1cc2oc(=O)cc(-c3ccccc3)c2cc1O [DALBERGIN] | 1e-06 µM | Active | Active | Active | Active | –
6.46 nM | COc1cc(OC)c(/C(=C/C=O)c2ccccc2)cc1O | 0.0001 µM | Active | Active | Active | Active | Active
